Data taken from ChEMBL document CHEMBL1811848 (Bioorg Med Chem Lett, 2011).

Experiments:
[1] = test system: Mus musculus; test: Reduction in serum triglyceride level in Swiss albino mouse at 10 mg/kg, po administered for 6 days relative to control; format: functional; design: scale not given: the % may be the effect or the level left
How it was run: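 Male Swiss albino mice aged 6–8 weeks were given 10 mg/kg/day orally for 6 days. Serum triglyceride was expressed as % change versus vehicle controls, mean of n = 6.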

[2] = test system: Mus musculus; test: Antihyperglycemic activity in db/db mouse assessed as reduction in glucose level at 3 mg/kg/day, po administered for 6 days relative to control; format: functional; design: scale not given: the % may be the effect or the level left
How it was run: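 Male db/db mice aged 6–8 weeks were dosed orally once daily for 6 days. Plasma glucose was then measured and expressed as % change versus vehicle-treated controls.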

[3] = Tmax in fasting Wistar rat at 30 mg/kg, po; format: ADME, organism-based; design: dose 30 mg/kg, route oral; settings: in vivo
How it was run: (§1)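 Fasted male Wistar rats received one oral dose of 30 mg/kg. Plasma Cmax, T1/2 and Tmax are reported as mean ± SD of n = 3.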

[4] = Cmax in fasting Wistar rat at 30 mg/kg, po; format: ADME, organism-based; design: dose 30 mg/kg, route oral; settings: in vivo; how it was run: as §1
[5] = Half life in fasting Wistar rat at 30 mg/kg, po; format: ADME, organism-based; design: dose 30 mg/kg, route oral; settings: in vivo; how it was run: as §1
[6] = AUC (0 to infinity) in fasting Wistar rat at 30 mg/kg, po; format: ADME, organism-based; design: time infinity, dose 30 mg/kg, route oral; settings: plasma
How it was run: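 Single oral dose of 30 mg/kg to fasted male Wistar rats. Pharmacokinetic parameters reported as mean ± SD, n = 3.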

[7] = test system: Mus musculus; test: Hypolipidemic activity in Swiss albino mouse assessed as reduction in triglyceride level at 0.03 mg/kg, po; format: functional; design: scale not given: the % may be the effect or the level left
[8] = test system: Mus musculus; test: Hypolipidemic activity in Swiss albino mouse assessed as reduction in triglyceride level at 0.1 mg/kg, po; format: functional; design: scale not given: the % may be the effect or the level left
[9] = test system: Mus musculus; test: Hypolipidemic activity in db/db mouse assessed as reduction in triglyceride level at 0.003 mg/kg, po; format: functional; design: scale not given: the % may be the effect or the level left
[10] = test system: Mus musculus; test: Hypolipidemic activity in db/db mouse assessed as reduction in triglyceride level at 0.03 mg/kg, po; format: functional; design: scale not given: the % may be the effect or the level left
[11] = test system: Mus musculus; test: Antihyperglycemic activity in db/db mouse assessed as reduction in plasma glucose level at 0.1 mg/kg, po; format: functional; design: scale not given: the % may be the effect or the level left
[12] = test system: Mus musculus; test: Antihyperglycemic activity in db/db mouse assessed as reduction in plasma glucose level at 1 mg/kg, po; format: functional; design: scale not given: the % may be the effect or the level left
[13] = test system: Mus musculus; test: Antihyperglycemic activity in db/db mouse assessed as reduction in plasma glucose level at 3 mg/kg, po; format: functional; design: scale not given: the % may be the effect or the level left
[14] = organism: Mus musculus; test: Antihyperglycemic activity in db/db mouse assessed as reduction in plasma glucose level; format: functional
[15] = test system: Rattus norvegicus; test: Toxicity in male Wistar rat assessed as adrenal to body weight ratio at 30 mg/kg, po measured after 28 days (reference value: 0.018 +/- 0.001); format: organism-based; design: dose 30 mg/kg, route oral; settings: in vivo, 672 h
[16] = test system: Rattus norvegicus; test: Toxicity in female Wistar rat assessed as heart to body weight ratio at 30 mg/kg, po measured after 28 days (reference value: 0.403 +/- 0.010); format: organism-based; design: dose 30 mg/kg, route oral; settings: in vivo, 672 h
[17] = test system: Rattus norvegicus; test: Toxicity in female Wistar rat assessed as kidney to body weight ratio at 3 mg/kg, po measured after 28 days (reference value: 0.733 +/- 0.007); format: organism-based; design: dose 3 mg/kg, route oral; settings: in vivo, 672 h
[18] = test system: Rattus norvegicus; test: Toxicity in female Wistar rat assessed as spleen to body weight ratio at 3 mg/kg, po measured after 28 days (reference value: 0.237 +/- 0.012); format: organism-based; design: dose 3 mg/kg, route oral; settings: in vivo, 672 h
[19] = test system: Rattus norvegicus; test: Toxicity in female Wistar rat assessed as brain to body weight ratio at 30 mg/kg, po measured after 28 days (reference value: 0.970 +/- 0.023); format: organism-based; design: dose 30 mg/kg, route oral; settings: in vivo, 672 h
[20] = test system: Rattus norvegicus; test: Toxicity in female Wistar rat assessed as ovary to body weight ratio at 3 mg/kg, po measured after 28 days (reference value: 0.039 +/- 0.005); format: organism-based, Female gonad; design: dose 3 mg/kg, route oral; settings: in vivo, 672 h
[21] = test system: Rattus norvegicus; test: Toxicity in female Wistar rat assessed as ovary to body weight ratio at 30 mg/kg, po measured after 28 days (reference value: 0.039 +/- 0.005); format: organism-based, Female gonad; design: dose 30 mg/kg, route oral; settings: in vivo, 672 h
[22] = test system: Rattus norvegicus; test: Toxicity in female Wistar rat assessed as uterus to body weight ratio at 3 mg/kg, po measured after 28 days (reference value: 0.233 +/- 0.041); format: organism-based; design: dose 3 mg/kg, route oral; settings: in vivo, 672 h
[23] = test system: Rattus norvegicus; test: Toxicity in female Wistar rat assessed as uterus to body weight ratio at 30 mg/kg, po measured after 28 days (reference value: 0.233 +/- 0.041); format: organism-based; design: dose 30 mg/kg, route oral; settings: in vivo, 672 h
[24] = test system: Rattus norvegicus; test: Toxicity in female Wistar rat assessed as thymus to body weight ratio at 30 mg/kg, po measured after 28 days (reference value: 0.094 +/- 0.01); format: organism-based; design: dose 30 mg/kg, route oral; settings: in vivo, 672 h
[25] = test system: Rattus norvegicus; test: Toxicity in female Wistar rat assessed as change in body weight at 3 mg/kg, po measured after 28 days relative to control; format: organism-based; design: dose 3 mg/kg, route oral; settings: in vivo, 672 h
How it was run: (§2)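 Wistar rats received 3 or 30 mg/kg orally for 28 days. Body weight was recorded weekly, and the % change in body weight over the study is tabulated.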

[26] = test system: Rattus norvegicus; test: Toxicity in female Wistar rat assessed as change in body weight at 30 mg/kg, po measured after 28 days relative to control; format: organism-based; design: dose 30 mg/kg, route oral; settings: in vivo, 672 h; how it was run: as §2
[27] = test system: Rattus norvegicus; test: Toxicity in male Wistar rat assessed as glucose level at 30 mg/kg, po measured after 28 days (reference value: 70 +/- 3.49 mg/dl); format: organism-based; design: dose 30 mg/kg, route oral; settings: in vivo, 672 h
[28] = test system: Rattus norvegicus; test: Toxicity in male Wistar rat assessed as creatinine level at 3 mg/kg, po measured after 28 days (reference value: 0.47 +/- 0.03 mg/dl); format: organism-based; design: dose 3 mg/kg, route oral; settings: in vivo, 672 h
[29] = test system: Rattus norvegicus; test: Toxicity in male Wistar rat assessed as SGPT level at 3 mg/kg, po measured after 28 days (reference value: 34.24 +/- 2.13 U/L); format: organism-based; design: dose 3 mg/kg, route oral; settings: in vivo, 672 h
[30] = test system: Rattus norvegicus; test: Toxicity in male Wistar rat assessed as SGPT level at 30 mg/kg, po measured after 28 days (reference value: 34.24 +/- 2.13 U/L); format: organism-based; design: dose 30 mg/kg, route oral; settings: in vivo, 672 h
[31] = test system: Rattus norvegicus; test: Toxicity in male Wistar rat assessed as urea level at 3 mg/kg, po measured after 28 days (reference value: 30.52 +/- 0.79 mg/dl); format: organism-based; design: dose 3 mg/kg, route oral; settings: in vivo, 672 h
[32] = test system: Rattus norvegicus; test: Toxicity in female Wistar rat assessed as Glucose level at 3 mg/kg, po measured after 28 days (reference value: 69.94 +/- 2.30 mg/dl); format: organism-based; design: dose 3 mg/kg, route oral; settings: in vivo, 672 h
[33] = test system: Rattus norvegicus; test: Toxicity in female Wistar rat assessed as creatinine level at 3 mg/kg, po measured after 28 days (reference value: 0.42 +/- 0.04 mg/dl); format: organism-based; design: dose 3 mg/kg, route oral; settings: in vivo, 672 h
[34] = test system: Rattus norvegicus; test: Toxicity in female Wistar rat assessed as creatinine level at 30 mg/kg, po measured after 28 days (reference value: 0.42 +/- 0.04 mg/dl); format: organism-based; design: dose 30 mg/kg, route oral; settings: in vivo, 672 h
[35] = test system: Rattus norvegicus; test: Toxicity in female Wistar rat assessed as SGOT level at 3 mg/kg, po measured after 28 days (reference value: 155.70 +/- 6.56 U/L); format: organism-based; design: dose 3 mg/kg, route oral; settings: in vivo, 672 h
[36] = test system: Rattus norvegicus; test: Toxicity in female Wistar rat assessed as SGOT level at 30 mg/kg, po measured after 28 days (reference value: 155.70 +/- 6.56 U/L); format: organism-based; design: dose 30 mg/kg, route oral; settings: in vivo, 672 h
[37] = test system: Rattus norvegicus; test: Toxicity in female Wistar rat assessed as albumin level at 3 mg/kg, po measured after 28 days (reference value: 3.92 +/- 0.18 g.dl); format: organism-based; design: dose 3 mg/kg, route oral; settings: in vivo, 672 h
[38] = test system: Rattus norvegicus; test: Toxicity in female Wistar rat assessed as urea level at 3 mg/kg, po measured after 28 days (reference value: 33.05 +/- 2.02 mg/dl); format: organism-based; design: dose 3 mg/kg, route oral; settings: in vivo, 672 h
[39] = test system: Rattus norvegicus; test: Toxicity in female Wistar rat assessed as urea level at 30 mg/kg, po measured after 28 days (reference value: 33.05 +/- 2.02 mg/dl); format: organism-based; design: dose 30 mg/kg, route oral; settings: in vivo, 672 h

Tmax [3]: 0.667 h
Cmax [4]: 91.7 µg/mL
half-life [5]: 7.4 h
AUC(0-inf) [6]: 456 µg·h/mL
Structure (SMILES): CCO[C@@H](Cc1ccc(OCCc2nc(-c3ccc(C)s3)oc2C)cc1)C(=O)O
Activity [1]: 88%
Activity [2]: 72%
Activity [7]: 65.6%
Activity [8]: 71.8%
Activity [9]: 7.2%
Activity [10]: 25.9%
Activity [11]: 51.7%
Activity [12]: 59.7%
Activity [13]: 62.2%
ED50 [14]: 0.166 mg/kg
Ratio [15]: 0.018
Ratio [16]: 0.501
Ratio [17]: 0.804
Ratio [18]: 0.257
Ratio [19]: 0.939
Ratio [20]: 0.02
Ratio [21]: 0.024
Ratio [22]: 0.176
Ratio [23]: 0.189
Ratio [24]: 0.066
Activity [25]: 21.77%
Activity [26]: 21.71%
Activity [27]: 83.28 mg/dL
Activity [28]: 0.36 mg/dL
Activity [29]: 28.54 U/L
Activity [30]: 33.03 U/L
Activity [31]: 31.24 mg/dL
Activity [32]: 91.88 mg/dL
Activity [33]: 0.36 mg/dL
Activity [34]: 0.41 mg/dL
Activity [35]: 157.09 U/L
Activity [36]: 224 U/L
Activity [37]: 4.03 g/dL
Activity [38]: 29.19 mg/dL
Activity [39]: 37.39 mg/dL
